{
  "source": "paper PMC2695546",
  "about": "(Psychopharmacology, 2009)",
  "key": {"σ1 receptor": {"molecular_target": "σ1 receptor (Mus musculus, UniProt O55242)", "test": "[3H]", "assay_type": "binding"}, "[1]": {"test_system": "capsaicin-sensitized mice", "test": "Capsaicin-induced mechanical hypersensitivity", "assay_type": "in vivo, mouse"}, "mice": {"test_system": "mice", "test": "Rotarod test", "assay_type": "in vivo, mouse", "settings": "for Effect on rotarod latency: 45 min after s.c., mg/kg: HP 0.06, HP-Met-I 64, HP-Met-II 0.25, (−)-sulpiride 100, HP-Met-III 128, PRE-084 64; for Effect of PRE-084 on the drug's effect in the rotarod test: PRE-084 64 mg/kg s.c., HP 0.125 mg/kg, HP-Met-II 1 mg/kg s.c.", "in_short": "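Female CD-1 mice (25–30 g), housed at 21 ± 1°C on a 12-h light/dark cycle. Motor coordination was tested on an accelerating rotarod. Latency to fall was recorded before injection (time 0) and 45 min after s.c. dosing. PRE-084 was injected s.c. immediately before the other drug, at a separate site. Controls received an equal volume of vehicle.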"}, "[2]": {"settings": "from dose–response curves, s.c., capsaicin 1 µg i.pl., 0.5 g force"}, "[3]": {"settings": "naloxone 1 mg/kg s.c., morphine 0.25, HP 0.06, HP-Met-II 0.25, HP-Met-I 64 mg/kg s.c."}, "[4]": {"settings": "read-out: IC50 (concentration of unlabeled drug that inhibited the specific binding of [3H](+)-pentazocine by 50%), mouse brain membranes P2 fraction, 5 nM [3H](+)-pentazocine, 240 min, 30°C, pH 8"}},
  "note": "Where a name gives a salt, the structure may show the parent alone. Read-outs that look alike come from different tables or passages of the source.",
  "data": [
    {"smiles": "CCN1CCC[C@H]1CNC(=O)c1cc(S(N)(=O)=O)ccc1OC", "note": "[(−)-Sulpiride, (−)-sulpiride]", "values": [
      {"measurement": "IC50", "setting": "σ1 receptor", "value": "> 10000", "unit": "nM"},
      {"measurement": "ED50 (dose producing half of the maximal antiallodynic effect)", "setting": "[1]; mouse, in vivo", "value": "Inactive^a"},
      {"measurement": "Effect on rotarod latency", "setting": "mice", "value": "devoid of any effect"}
    ]},
    {"smiles": "CN1CCN(CCc2ccc(Cl)c(Cl)c2)CC1.Cl.Cl", "note": "[BD-1063, 1-[2-(3,4-dichlorophenyl)ethyl]-4-methylpiperazine dihydrochloride]", "values": [
      {"measurement": "Effect of PRE-084 on the antiallodynic effect of the drug", "setting": "[1]; mouse, in vivo", "value": "completely antagonized"}
    ]},
    {"smiles": "OC1(c2ccc(Cl)cc2)CCNCC1", "note": "[Haloperidol metabolite I, 4-(4-chlorophenyl)-4-hydroxypiperidine]", "values": [
      {"measurement": "IC50", "setting": "σ1 receptor", "value": "254 ± 18.4", "unit": "nM"},
      {"measurement": "Emax (maximum antiallodynic effect)", "setting": "[1]; [2]", "value": "62.27 ± 6.99", "unit": "%"},
      {"measurement": "Effect of PRE-084 on the antiallodynic effect of the drug", "setting": "[1]; mouse, in vivo", "value": "completely and dose-dependently prevented"},
      {"measurement": "Effect of naloxone on the antiallodynic effect of the drug", "setting": "[1]; mouse, in vivo", "value": "did not significantly modify"},
      {"measurement": "Effect on rotarod latency", "setting": "mice", "value": "no effect"}
    ]},
    {"smiles": "OC(CCCN1CCC(O)(c2ccc(Cl)cc2)CC1)c1ccc(F)cc1", "note": "(stereo not drawn) [Haloperidol metabolite II, 4-(4-chlorophenyl)-α-(4-fluorophenyl)-4-hydroxy-1-piperidinebutanol]", "values": [
      {"measurement": "IC50", "setting": "σ1 receptor", "value": "12.8 ± 0.69", "unit": "nM"},
      {"measurement": "Emax (maximum antiallodynic effect)", "setting": "[1]; [2]", "value": 100, "unit": "%"},
      {"measurement": "Effect of naloxone on the antiallodynic effect of the drug", "setting": "[1]; [3]", "value": "did not significantly modify"},
      {"measurement": "Antiallodynic effect at higher doses", "setting": "[1]; s.c., HP 0.125 mg/kg, HP-Met-II 1 mg/kg", "value": 100, "unit": "%"},
      {"measurement": "Effect on rotarod latency", "setting": "mice", "value": "no effect"},
      {"measurement": "Effect of PRE-084 on the drug's effect in the rotarod test", "setting": "mice", "value": "not prevented"}
    ]},
    {"smiles": "O=C(O)CCC(=O)c1ccc(F)cc1", "note": "[Haloperidol metabolite III, p-fluorobenzoylpropionic acid]", "values": [
      {"measurement": "IC50", "setting": "σ1 receptor; [4]", "value": "> 10000", "unit": "nM"},
      {"measurement": "Effect on rotarod latency", "setting": "mice", "value": "devoid of any effect"}
    ]},
    {"smiles": "O=C(CCCN1CCC(O)(c2ccc(Cl)cc2)CC1)c1ccc(F)cc1", "note": "[Haloperidol, haloperidol]", "values": [
      {"measurement": "Antiallodynic effect at higher doses", "setting": "[1]; mouse, in vivo", "value": 100, "unit": "%"},
      {"measurement": "Effect of PRE-084 on the antiallodynic effect of the drug", "setting": "[1]; mouse, in vivo", "value": "dose-dependent reversion"},
      {"measurement": "Effect of naloxone on the antiallodynic effect of the drug", "setting": "[1]; mouse, in vivo", "value": "did not significantly modify"},
      {"measurement": "Emax (maximum antiallodynic effect)", "setting": "[1]; mouse, in vivo, sc", "value": 100, "unit": "%"},
      {"measurement": "Effect on rotarod latency", "setting": "mice", "value": "no effect"},
      {"measurement": "Effect of PRE-084 on the drug's effect in the rotarod test", "setting": "mice", "value": "not prevented"}
    ]},
    {"smiles": "Cl.O=C(OCCN1CCOCC1)C1(c2ccccc2)CCCCC1", "note": "[PRE-084, 2-(4-morpholinethyl)1-phenylcyclohexanecarboxylate) hydrochloride]", "values": [
      {"measurement": "IC50", "setting": "σ1 receptor; [4]", "value": "171 ± 18.4", "unit": "nM"}
    ]},
    {"smiles": "Cl.O=C(OCCN1CCOCC1)C1(c2ccccc2)CCCCC1", "note": "[PRE-084]", "values": [
      {"measurement": "Effect on rotarod latency", "setting": "mice", "value": "devoid of any effect"}
    ]},
    {"smiles": "COc1cc(CNC(=O)CCCC/C=C/C(C)C)ccc1O", "note": "[capsaicin]", "values": [
      {"measurement": "Decrease in the EF50 value for inducing paw withdrawal in comparison to control mice", "setting": "[1]; capsaicin 1 µg i.pl. vs DMSO-treated", "value": 9.4, "unit": "fold"},
      {"measurement": "EF50 (force producing half the maximal reduction in paw withdrawal latency time)", "setting": "[1]; capsaicin 1 µg i.pl., 15 min before stimulation, forces 0.05–8 g", "value": "0.30 ± 0.02", "unit": "g"}
    ]},
    {"smiles": "Clc1cccc(Cl)c1N=C1NCCN1", "note": "[clonidine]", "values": [
      {"measurement": "IC50", "setting": "σ1 receptor", "value": "> 10000", "unit": "nM"}
    ]},
    {"smiles": "NCC1(CC(=O)O)CCCCC1", "note": "[gabapentin]", "values": [
      {"measurement": "IC50", "setting": "σ1 receptor", "value": "> 10000", "unit": "nM"}
    ]},
    {"smiles": "CN1CC[C@]23c4c5ccc(O)c4O[C@H]2[C@@H](O)C=C[C@H]3[C@H]1C5", "note": "[morphine, morphine hydrochloride]", "values": [
      {"measurement": "Effect of naloxone on the antiallodynic effect of the drug", "setting": "[1]; [3]", "value": "reversed"}
    ]},
    {"smiles": "CS(=O)(=O)c1ccc(C2=C(c3ccccc3)C(=O)OC2)cc1", "note": "[rofecoxib]", "values": [
      {"measurement": "IC50", "setting": "σ1 receptor", "value": "> 10000", "unit": "nM"}
    ]}
  ]
}
